Measurements from the RNAGym collection of RNA variant scans (doi:10.1126/science.aae0568).
This sample holds only a part of the variants without activity.

B1: tRNA (parent)
chain: GUUCCGUUGGCGUAAUGGUAACGCGUCUCCCUCCUAAGGAGAAGACUGCGGGUUCGAGUCCCGUACGGAACG

Variants of: B1
Experiment: yeast fitness relative to wild type (ratio to wild type); higher = fitter; tRNA-Arg(CCU), competitive growth, 37 C, YPD
Outline: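 Variants of the tRNA-Arg(CCU) gene, chemically synthesised with a 3% per-site mutation rate at 69 sites, were placed at the native genomic locus in Saccharomyces cerevisiae. The pooled strains were competed in YPD at 37°C for 24 hours in six parallel replicates. Gene amplicons from the start population and from each end population were read by 100-nucleotide paired-end sequencing. Darwinian fitness relative to wild type came from changes in genotype frequencies; genotypes needed ≥ 100 starting reads, and estimates < 0.5 were set to 0.5.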

For GUUCCGUUGGCGUAAUGGUAACGCGUCUCCCUCCUAAGGAGAAGACUGCGGGUUCGAAUCCCGGACGGAACG [G58A U64G], which yeast fitness is on record?
The yeast fitness was 1.01.

For GUUCCGUUGGCGUAAUGGUAACGCGUCUCCCUCCUAAGGAGAAGACUGCGGGUUCGACUCCCGUACGGAACG [G58C], which yeast fitness is on record?
Its yeast fitness is 0.992.

Which yeast fitness does the source give for GUUCCGUUGGCGUAAUGGUAACGCGUCUCCCUCCUAAGGAGAAGACUGCGGGUUCGACUCCCGUCCGGAACG [G58C A65C] here?
The yeast fitness was 0.867.

Which yeast fitness does the source give for GUUCCGUUGGCGUAAUGGUAACGCGUCUCCCUCCUAAGGAGAAGACUGCGGGUUCGACUCCCGUGCGGAACG [G58C A65G] here?
The yeast fitness was 0.933.

With GUUCCGUUGGCGUAAUGGUAACGCGUCUCCCUCCUAAGGAGAAGACUGCGGGUUCGACUCCCGUUCGGAACG [G58C A65U] as the variant, how does the yeast fitness read?
Its yeast fitness is 0.88.

For GUUCCGUUGGCGUAAUGGUAACGCGUCUCCCUCCUAAGGAGAAGACUGCGGGUUCGACUCCCGUACGGCACG [G58C A69C], which yeast fitness is on record?
The yeast fitness was 1.02.

For GUUCCGUUGGCGUAAUGGUAACGCGUCUCCCUCCUAAGGAGAAGACUGCGGGUUCGACUCCCGUACGGACCG [G58C A70C], which yeast fitness is on record?
Its yeast fitness is 0.923.

With GUUCCGUUGGCGUAAUGGUAACGCGUCUCCCUCCUAAGGAGAAGACUGCGGGUUCGACUCCCGUACGGAUCG [G58C A70U] as the variant, how does the yeast fitness read?
The yeast fitness was 1.

With GUUCCGUUGGCGUAAUGGUAACGCGUCUCCCUCCUAAGGAGAAGACUGCGGGUUCGACUGCCGUACGGAACG [G58C C60G] as the variant, how does the yeast fitness read?
Its yeast fitness is 0.683.

With GUUCCGUUGGCGUAAUGGUAACGCGUCUCCCUCCUAAGGAGAAGACUGCGGGUUCGACUCCGGUACGGAUCG [G58C C62G A70U] as the variant, how does the yeast fitness read?
Its yeast fitness is 0.616.

Which yeast fitness does the source give for GUUCCGUUGGCGUAAUGGUAACGCGUCUCCCUCCUAAGGAGAAGACUGCGGGUUCGACUCCCGUACUGAACG [G58C G67U] here?
Its yeast fitness is 0.832.

For GUUCCGUUGGCGUAAUGGUAACGCGUCUCCCUCCUAAGGAGAAGACUGCGGGUUCGACUCCCGUACGAAACG [G58C G68A], which yeast fitness is on record?
The yeast fitness was 0.776.

For GUUCCGUUGGCGUAAUGGUAACGCGUCUCCCUCCUAAGGAGAAGACUGCGGGUUCGACUCCCGUACGAAGCG [G58C G68A A70G], which yeast fitness is on record?
Its yeast fitness is no more than 0.5.

For GUUCCGUUGGCGUAAUGGUAACGCGUCUCCCUCCUAAGGAGAAGACUGCGGGUUCGACUCCCGUACGCAACG [G58C G68C], which yeast fitness is on record?
Its yeast fitness is 0.937.

For GUUCCGUUGGCGUAAUGGUAACGCGUCUCCCUCCUAAGGAGAAGACUGCGGGUUCGACUCCCGUACGUAACG [G58C G68U], which yeast fitness is on record?
The yeast fitness was 0.75.

Which yeast fitness does the source give for GUUCCGUUGGCGUAAUGGUAACGCGUCUCCCUCCUAAGGAGAAGACUGCGGGUUCGACACCCGUACCGAACG [G58C U59A G67C] here?
The yeast fitness was 0.556.

For GUUCCGUUGGCGUAAUGGUAACGCGUCUCCCUCCUAAGGAGAAGACUGCGGGUUCGACCCCCGUACGGAACG [G58C U59C], which yeast fitness is on record?
Its yeast fitness is 0.948.

Which yeast fitness does the source give for GUUCCGUUGGCGUAAUGGUAACGCGUCUCCCUCCUAAGGAGAAGACUGCGGGUUCGACUCCCGAACGGAACG [G58C U64A] here?
The yeast fitness was 0.81.

With GUUCCGUUGGCGUAAUGGUAACGCGUCUCCCUCCUAAGGAGAAGACUGCGGGUUCGACUCCCGAACGGCACG [G58C U64A A69C] as the variant, how does the yeast fitness read?
Its yeast fitness is 0.514.

For GUUCCGUUGGCGUAAUGGUAACGCGUCUCCCUCCUAAGGAGAAGACUGCGGGUUCGACUCCCGAACGGGACG [G58C U64A A69G], which yeast fitness is on record?
Its yeast fitness is 0.61.

With GUUCCGUUGGCGUAAUGGUAACGCGUCUCCCUCCUAAGGAGAAGACUGCGGGUUCGAUUCCCGUACGGAACG [G58U] as the variant, how does the yeast fitness read?
The yeast fitness was 1.04.

For GUUCCGUUGGCGUAAUGGUAACGCGUCUCCCUCCUAAGGAGAAGACUGCGGGUUCGAUUCCCGUUCGGAACG [G58U A65U], which yeast fitness is on record?
The yeast fitness was 0.979.

With GUUCCGUUGGCGUAAUGGUAACGCGUCUCCCUCCUAAGGAGAAGACUGCGGGUUCGAUUCCCCUACGGAACG [G58U G63C] as the variant, how does the yeast fitness read?
The yeast fitness was 0.586.

Which yeast fitness does the source give for GUUCCGUUGGCGUAAUGGUAACGCGUCUCCCUCCUAAGGAGAAGACUGCGGGUUCGAGACCCGUCCGGAACG [U59A A65C] here?
The yeast fitness was 0.892.

With GUUCCGUUGGCGUAAUGGUAACGCGUCUCCCUCCUAAGGAGAAGACUGCGGGUUCGAGACCCGUCCGGACCG [U59A A65C A70C] as the variant, how does the yeast fitness read?
The yeast fitness was 0.551.

With GUUCCGUUGGCGUAAUGGUAACGCGUCUCCCUCCUAAGGAGAAGACUGCGGGUUCGAGACCCGUACGGCACG [U59A A69C] as the variant, how does the yeast fitness read?
Its yeast fitness is 0.914.

For GUUCCGUUGGCGUAAUGGUAACGCGUCUCCCUCCUAAGGAGAAGACUGCGGGUUCGAGACCCGUACGGAGCG [U59A A70G], which yeast fitness is on record?
The yeast fitness was 0.975.

With GUUCCGUUGGCGUAAUGGUAACGCGUCUCCCUCCUAAGGAGAAGACUGCGGGUUCGAGACCCGUACGGAUCG [U59A A70U] as the variant, how does the yeast fitness read?
The yeast fitness was 0.91.

For GUUCCGUUGGCGUAAUGGUAACGCGUCUCCCUCCUAAGGAGAAGACUGCGGGUUCGAGACGCGUACGGAACG [U59A C61G], which yeast fitness is on record?
The yeast fitness was 0.62.

For GUUCCGUUGGCGUAAUGGUAACGCGUCUCCCUCCUAAGGAGAAGACUGCGGGUUCGAGACUCGUACGGAACG [U59A C61U], which yeast fitness is on record?
The yeast fitness was 0.711.

With GUUCCGUUGGCGUAAUGGUAACGCGUCUCCCUCCUAAGGAGAAGACUGCGGGUUCGAGACCAGUACGGAACG [U59A C62A] as the variant, how does the yeast fitness read?
Its yeast fitness is 0.657.

For GUUCCGUUGGCGUAAUGGUAACGCGUCUCCCUCCUAAGGAGAAGACUGCGGGUUCGAGACCGGUACGGAACG [U59A C62G], which yeast fitness is on record?
The yeast fitness was 0.563.

For GUUCCGUUGGCGUAAUGGUAACGCGUCUCCCUCCUAAGGAGAAGACUGCGGGUUCGAGACCCGUACCGAACG [U59A G67C], which yeast fitness is on record?
Its yeast fitness is 0.813.

With GUUCCGUUGGCGUAAUGGUAACGCGUCUCCCUCCUAAGGAGAAGACUGCGGGUUCGAGACCCGAACGGAACG [U59A U64A] as the variant, how does the yeast fitness read?
Its yeast fitness is 0.73.

With GUUCCGUUGGCGUAAUGGUAACGCGUCUCCCUCCUAAGGAGAAGACUGCGGGUUCGAGCCCCGUGCGGAACG [U59C A65G] as the variant, how does the yeast fitness read?
Its yeast fitness is 0.938.

Which yeast fitness does the source give for GUUCCGUUGGCGUAAUGGUAACGCGUCUCCCUCCUAAGGAGAAGACUGCGGGUUCGAGCCCCGUUCGGAACG [U59C A65U] here?
Its yeast fitness is 0.96.

For GUUCCGUUGGCGUAAUGGUAACGCGUCUCCCUCCUAAGGAGAAGACUGCGGGUUCGAGCCCCGUACGGCACG [U59C A69C], which yeast fitness is on record?
Its yeast fitness is 0.968.
